Experimental data taken from article PMC8176898 (Journal of the American Chemical Society, 2021).
Each block holds one molecule with its values, some of them ahead of it. Ends that are not written are not given here.

B4: TAMRA-APP_(C-term) probe, (TAMRA)-NNG-QNGYENPTYKFFEQMQN (peptide)
peptide: {TAMRA}-NNGQNGYENPTYKFFEQMQN

What was measured:
[1] = test system: Aβ42 levels, primary cortical neurons (APPswe/PS1ΔE9); experiment: Aβ42 ELISA of conditioned medium of APPswe/PS1ΔE9 neurons; type: cell-based, mouse; conditions: 24 h incubation
[2] = test system: primary cortical neurons (APPswe/PS1ΔE9); experiment: LDH release; conditions: after 24 h of treatment, TAT-14 10 μM; same conditioned medium as ELISA
[3] = In vitro human plasma stability; type: in vitro ADME
Procedure, shortened: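 Test peptides incubated in human plasma at 37 °C for up to 24 h. At various time points, peptide was extracted and quantified by UPLC. A buffer-only control was run alongside. Mean ± SEM, n = 3.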

[4] = In vitro hepatic clearance, mouse liver microsomes; type: in vitro ADME
primary neurons = experiment: Neuronal cell viability; conditions: colorimetric readout of metabolic activity
[5] = target: T1, human Mint2-PTB-ARM (Mint2-PARM), PARMHis6, residues 364-570 (human, UniProt Q99767 364-570); experiment: fluorescence polarisation
T1 sequence (looked up): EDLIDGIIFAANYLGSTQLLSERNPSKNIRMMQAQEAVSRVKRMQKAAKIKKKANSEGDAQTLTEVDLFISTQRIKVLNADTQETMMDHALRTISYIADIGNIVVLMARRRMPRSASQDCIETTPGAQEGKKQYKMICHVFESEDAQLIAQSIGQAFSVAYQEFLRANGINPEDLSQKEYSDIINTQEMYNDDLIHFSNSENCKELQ

[6] = target: B4; experiment: fluorescence polarisation
Mint2-PARM D462A = target: T2, Mint2-PARM D462A (human, UniProt Q99767 364-570, D462A); experiment: fluorescence polarisation
T2 sequence (looked up): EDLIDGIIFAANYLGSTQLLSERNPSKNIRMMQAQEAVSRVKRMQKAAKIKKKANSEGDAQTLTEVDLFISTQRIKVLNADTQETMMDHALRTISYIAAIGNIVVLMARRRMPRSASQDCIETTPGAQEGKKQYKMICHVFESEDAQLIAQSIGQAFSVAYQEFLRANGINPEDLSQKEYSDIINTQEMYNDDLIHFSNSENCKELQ

Molecule: C[C@H](NC(=O)Cc1cc(F)cc(F)c1)C(=O)NC(C(=O)OC(C)(C)C)c1ccccc1 (stereo partly drawn) [DAPT, N-[N-(3,5-difluorophenacetyl)-l-alanyl]-s-phenyl-glycine tert-butyl ester, reference compound]
reduction of Aβ42 levels (positive control) ([1]; concentration not given): 47% | LDH release relative to vehicle control (in words) [2]: low LDH levels

Molecule: NGYENPTYKFFE [APPWT peptide]
half-life (T1/2) in human plasma ([3]; 37 °C, up to 24 h, UPLC read-out, n = 3): < 30 min | half-life ([3]; human): 26 min | microsomal CLint [4]: 15.4 ± 2.5 µL/min/mg

Molecule: cyclo(DLATEPAK(Dap)-14 (bicyclic or more) [MiniAp4-14]
reduction of Aβ42 levels relative to vehicle control ([1]; 10 μM, vehicle 0.25% DMSO): did not affect Aβ42 production | adverse effect on cell viability over the concentration curve (in words) (primary neurons): no toxicity

Molecule: NGYENPTYKFFE [APPWT peptide (NGYENPTYKFFE; residues 755-766)]
Ki [5]: 4 ± 0.2 µM

Molecule: NGYENPTYKFAE (peptide, UniProt P05067 755-766, looked up) [APPWT peptide F765A]
fold decrease in affinity relative to the APPWT peptide [5]: 18 fold

Molecule: NGAENPTYKFFE (peptide, UniProt P05067 755-766, looked up) [APPWT peptide Y757A]
fold decrease in affinity relative to the APPWT peptide [5]: 76 fold

Molecule: NGYEQPTYKFFE (peptide, UniProt P05067 755-766, looked up) [APPWT peptide N759Q]
Ki [5]: ≥ 500 µM

Molecule: NGYENPTYKAFE (peptide, UniProt P05067 755-766, looked up) [APPWT peptide F764A]
fold decrease in affinity relative to the APPWT peptide [5]: 14 fold

B1: Mint2-PARM F520A (domain or fragment, human, UniProt Q99767 364-570, looked up)
chain: EDLIDGIIFAANYLGSTQLLSERNPSKNIRMMQAQEAVSRVKRMQKAAKIKKKANSEGDAQTLTEVDLFISTQRIKVLNADTQETMMDHALRTISYIADIGNIVVLMARRRMPRSASQDCIETTPGAQEGKKQYKMICHVFESEDAQLIAQSIGQAASVAYQEFLRANGINPEDLSQKEYSDIINTQEMYNDDLIHFSNSENCKELQ
fold reduction in affinity relative to Mint2-PARM^WT [6]: 45 fold

Molecule: B4
binding result [5]: binds | binding result (Mint2-PARM D462A): binds

B7: Mint2-PARM L454A (domain or fragment, human, UniProt Q99767 364-570, looked up)
chain: EDLIDGIIFAANYLGSTQLLSERNPSKNIRMMQAQEAVSRVKRMQKAAKIKKKANSEGDAQTLTEVDLFISTQRIKVLNADTQETMMDHAARTISYIADIGNIVVLMARRRMPRSASQDCIETTPGAQEGKKQYKMICHVFESEDAQLIAQSIGQAFSVAYQEFLRANGINPEDLSQKEYSDIINTQEMYNDDLIHFSNSENCKELQ
fold reduction in affinity relative to Mint2-PARM^WT [6]: > 10 fold

More lines, now with the values ahead:

binding result [5]: binds
Molecule: NGYENPTYKFWE (peptide, UniProt P05067 755-766, looked up) [APPWT peptide F765W]

binding result [5]: binds
Molecule: NGYENPTWKFFE (peptide, UniProt P05067 755-766, looked up) [APPWT peptide Y762W]

binding result [5]: binds
Molecule: NGYENPTYKWFE (peptide, UniProt P05067 755-766, looked up) [APPWT peptide F764W]

fold reduction in affinity relative to wild type [6]: 14 fold
B2: semisynthetic Mint2-pPARMSS S458σ (domain or fragment, human, UniProt Q99767 364-570, looked up)
chain: EDLIDGIIFAANYLGSTQLLSERNPSKNIRMMQAQEAVSRVKRMQKAAKIKKKANSEGDAQTLTEVDLFISTQRIKVLNADTQETMMDHALKTISYIADIGNIVVLMARRRMPRSASQDAIETTPGAQEGKKQYKMIAHVFESEDAQLIAQSIGQAFSVAYQEFLRANGINPEDLSQKEYSDIINTQEMYNDDLIHFSNSENAKELQ
modifications: backbone amide-to-ester at S458 (α-hydroxy acid, S458σ)

fold reduction in affinity relative to wild type [6]: 25 fold
B3: semisynthetic Mint2-pPARMSS D462δ (domain or fragment, human, UniProt Q99767 364-570, looked up)
chain: EDLIDGIIFAANYLGSTQLLSERNPSKNIRMMQAQEAVSRVKRMQKAAKIKKKANSEGDAQTLTEVDLFISTQRIKVLNADTQETMMDHALKTISYIADIGNIVVLMARRRMPRSASQDAIETTPGAQEGKKQYKMIAHVFESEDAQLIAQSIGQAFSVAYQEFLRANGINPEDLSQKEYSDIINTQEMYNDDLIHFSNSENAKELQ
modifications: backbone amide-to-ester at D462 (α-hydroxy acid, D462δ)

fold reduction in affinity relative to Mint2-PARM^WT [6]: > 10 fold
B5: Mint2-PARM Y459A (domain or fragment, human, UniProt Q99767 364-570, looked up)
chain: EDLIDGIIFAANYLGSTQLLSERNPSKNIRMMQAQEAVSRVKRMQKAAKIKKKANSEGDAQTLTEVDLFISTQRIKVLNADTQETMMDHALRTISAIADIGNIVVLMARRRMPRSASQDCIETTPGAQEGKKQYKMICHVFESEDAQLIAQSIGQAFSVAYQEFLRANGINPEDLSQKEYSDIINTQEMYNDDLIHFSNSENCKELQ

fold decrease in affinity relative to wild-type Mint2-PARM [6]: 72 fold
B6: human Mint2-PARM Y459A/F520A (hMint2^Y459A/F520A) (domain or fragment, UniProt Q99767 364-570, looked up)
chain: EDLIDGIIFAANYLGSTQLLSERNPSKNIRMMQAQEAVSRVKRMQKAAKIKKKANSEGDAQTLTEVDLFISTQRIKVLNADTQETMMDHALRTISAIADIGNIVVLMARRRMPRSASQDCIETTPGAQEGKKQYKMICHVFESEDAQLIAQSIGQAASVAYQEFLRANGINPEDLSQKEYSDIINTQEMYNDDLIHFSNSENCKELQ
